# Source: PubChem BioAssay
# Only a selection was taken, and hits are over-represented in it overall.
# 697 NFkB inh = inhibitors of PMA/ionomycin-induced NF-kB reporter, 697 cells, primary screen, B-cell NF-kB inhibitor project, cell-based, luminescence, uHTS | AID 435022, 2010 | 0.33% of 330,000 active | 697 B-cell NF-kB luciferase reporter, 16 h | inhibition, % at 4 µM; in the data active means inhibition above about 35%
# Jurkat NFkB inh = inhibitors of induced NF-kB luciferase reporter, primary screen, TCR NF-kB activation inhibitor project, cell-based, luminescence, uHTS | inhibition, % at 4 µM | Jurkat, PMA/ionomycin-induced NF-kB luciferase reporter | 0.53% of 330,000 active; in the data active means inhibition above about 50%
# XBP1 UPR activ = activators of adaptive XBP1 UPR arm, primary screen, cell-based, CHO-XBP1 luciferase reporter, luminescence, uHTS; IRE1-XBP1 UPR activation; percent of tunicamycin response, DMSO as zero; activation, % at 20 µM; 0.33% of 330,000 active;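 active means versus positive control, 20 µM dose yields 30% or more activation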;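 further: 100% = tunicamycin at 10 µg/mL and 0% = DMSO only wells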
#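 Assay system: IRE1-XBP1 luciferase reporter CHO line. Input: 1000 cells/well. Buffer or medium: F12 with 10% serum. Doses: 20 µM, 1% DMSO. Times: overnight seeding at 37 °C, 6 h compound treatment at 37 °C. Technique: Steady-Glo luciferase glow luminescence, 10 min after reagent addition.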
# UPR CHOP act = activators of apoptotic CHOP UPR arm, primary screen, cell-based, CHO-CHOP luciferase reporter, luminescence, uHTS | UPR activation; percent of tunicamycin response over DMSO baseline | activation, % at 10 µM | 0.34% of 330,000 active | AID 449763, 2010;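 active means at 10 µM dose, activation of 40% or more, normalized to positive control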;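 further: 100% = tunicamycin at 10 µg/mL and 0% = DMSO alone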
#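 assay system = CHO CHOP reporter cells | amount = 500 CHO-CHOP cells per well | buffer or medium = F12 with 10% FBS | incubation = 16-18 h cell attachment, then 6 h compound exposure, 37 °C | detection = luminescence read with Steady-Glo | read-out = percent activation relative to tunicamycin control | controls = tunicamycin high control, DMSO low control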
# CHOP inh = inhibitors of CHOP promoter induction, primary screen, cell-based, unfolded protein response, luciferase reporter | CHO-K1 CHOP-promoter luciferase, tunicamycin-induced, 15-18 h | inhibition, % at 10 µM | 3.8% of 220,000 active;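 active means compounds that reduced the stress-induced luciferase reporter signal by more than about 70% of percent inhibition, limit read from the data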;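 further: 0% = tunicamycin plus vehicle and 100% = wells without tunicamycin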
# 697 NFkB conf = PMA/ionomycin-induced NF-kB reporter inhibitors, 697 retest, confirmation, B-cell NF-kB inhibitor project, cell-based, luminescence, single concentration. inhibition, % at 4 µM. shares compounds with 697 NFkB inh. 697 B-cell NF-kB luciferase, 16 h. AID 449746, 2010. 35% of 2,000 active; in the data active means inhibition mostly above about 28%, no sharp cut-off; inactive means mostly below about 22%
# Starred values were filed as active, the others as inactive; i = inactive; nt = no result given.
SMILES,697 NFkB inh,Jurkat NFkB inh,XBP1 UPR activ,UPR CHOP act,CHOP inh,697 NFkB conf
CC(C)CNC(=S)N(CCCN(C)C)Cc1cc2cc3c(cc2[nH]c1=O)OCCO3,12,-7,-3,1,nt,nt
O=[N+]([O-])c1ccccc1NCCNc1ncc(C(F)(F)F)cc1Cl,-19,-28,-1,2,58,nt
COC(=O)c1cc(OCC(=O)Nc2ccc3c(c2)CCC3)cc(C(=O)OC)c1,1,-5,0,-1,nt,nt
Cc1ccc(CSCC(=O)NCc2ccc3c(c2)OCO3)cc1,-16,-4,-2,1,15,nt
CC(C(=O)N1c2ccccc2CC1C)N1CCN(S(=O)(=O)c2ccccc2F)CC1 (centres undefined),1,-8,0,-1,nt,nt
N#CCC(CNc1ncc(C(F)(F)F)cc1Cl)OC(=O)c1ccc(Cl)cc1 (centres undefined),-2,43,-1,-1,46,nt
O=C(c1ccoc1)N1CCC2(CC1)Oc1ccc(F)cc1C(=O)C21CC(c2ccc(Cl)cc2)=NO1 (centres undefined),36*,18,-3,0,-1,19
Cc1ccc2nc(/C(C#N)=C\c3cc(O)ccc3[N+](=O)[O-])[nH]c2c1,-5,-11,-2,3,-16,nt
Oc1ccc(/C=C/c2ccc3ccccc3n2)cc1,-116,15,-7,-7,58,nt
COc1ccccc1C(=O)NC(=O)COC(=O)c1ccc(C)o1,8,13,-1,0,nt,nt
O=C(Nc1cccc(Cl)c1)Nc1ccccc1C(=O)O,-273,-115,0,1,0,-333
CCN1CCN(c2cc(C)c3cc(NC(=O)CCC(=O)Nc4ccc(OC)c(OC)c4)ccc3n2)CC1,7,-4,-1,-1,nt,nt
COC(=O)C1=C[C@@H](C(=O)OC)[C@@H]2C3=C(C(=O)[C@@]2(C)NC(=O)c2ccccc2)[C@H](C)C(C(=O)OC)=C(C(=O)OC)[C@@H]3C1,19,4,-3,-2,nt,nt
COC(=O)C1=C[C@@H](C(=O)OC)C2C3=C(C(=O)C24CCCCC4)[C@H](C)n2c(=O)n(-c4ccccc4)c(=O)n2[C@@H]3C1 (some centres undefined),38*,6,-1,1,nt,14
O=C(Nc1ccc(O)c2c(=O)cc(-c3ccccc3Cl)oc12)c1ccccc1Cl,6,-1,-3,0,24,nt
CCc1ccc2[nH]c(=O)c(CN(CCN(C)C)C(=O)Nc3ccccc3OC)cc2c1,6,-19,-2,1,13,nt
N#Cc1c(-c2ccc3c(c2)OCO3)cc[nH]c1=O,9,8,-1,0,nt,nt
Cc1cccc(OCC(=O)N(Cc2ccc(F)cc2)C2CCS(=O)(=O)C2)c1C (centres undefined),-1,0,-1,1,nt,nt
Cc1c(NC(=O)/C(C#N)=C/c2ccc(-c3ccc(Cl)cc3)o2)c(=O)n(-c2ccccc2)n1C,-20,20,16,4,68,nt
CCCCCC/C=C/c1ccc(OC)c([C@H]2[C@H]3C=CC[C@@H](C)[C@@H]3C(=O)N2Cc2ccccc2)c1,68*,9,-1,-1,0,28*
COc1ccc2c(c1OC)C(=O)OC2Nc1ccccn1 (centres undefined),35*,23,0,0,4,6
NC(=O)CC(NC(=O)Cc1ccc(Br)cc1)c1ccc(NCCOc2ccccc2)c([N+](=O)[O-])c1 (centres undefined),-9,12,-5,0,-16,nt
CCNS(=O)(=O)c1ccc2c3c(cccc13)C(=O)N2,38*,5,0,-2,23,19
CCC(C)N1C(=O)/C(=C/c2c(NCCCOC(C)C)nc3c(C)cccn3c2=O)SC1=S (centres undefined),38*,13,-2,1,12,34*
O=C(O)CCSc1nc2ccccc2s1,40*,16,-6,-5,63,35*
SMILES,697 NFkB inh,Jurkat NFkB inh,XBP1 UPR activ,UPR CHOP act,CHOP inh,697 NFkB conf
Cc1cccn2c(=O)c3cc(C(=O)NC4CCCCC4)c(=N)n(CCN4CCOCC4)c3nc12,53*,12,1,1,-10,39*
CC(C)NC(=O)N(C)C[C@H]1Oc2ccc(NC(=O)Nc3ccc(C(F)(F)F)cc3)cc2C(=O)N([C@H](C)CO)C[C@@H]1C,-24,-28,0,0,nt,nt
N=c1c2c(n(Cc3ccc(Cl)cc3)c3c1CCC3)CCC2,105*,34,-3,0,nt,25
Cc1cc(NC(=O)c2cc(-c3cccs3)on2)no1,35,-2,3,4,17,nt
Cc1cccc(-c2noc(CCC(=O)NCCc3ccccc3)n2)c1,1,-12,-1,-2,nt,nt
COc1ccccc1CNC(=S)NCc1ccc(F)cc1,-15,-2,-1,0,nt,nt
COc1ccc(-c2noc(N3CCC(C(=O)Nc4cccc(OC)c4)CC3)n2)cc1,42*,20,-2,0,nt,34*
CC(=O)NC(c1ccccc1)c1cc(Cl)c2cccnc2c1O (centres undefined),-35,0,1,0,nt,nt
Cc1cc(C)nc(NC2=NCC(=O)N2c2ccc(F)c(Cl)c2)n1,40*,10,-4,-1,34,16
CCN(CC)c1ccc(/C=N/N=C(c2ccccc2)c2ccccc2)c(O)c1,35*,9,-2,-1,32,27*
COc1cccc(CNC(=O)CN2C(=O)CSc3ccc(S(=O)(=O)N4CCOCC4)cc32)c1,-8,-2,-4,0,nt,nt
Cc1csc(NC(=O)c2ccc(S(=O)(=O)N3CCN(C)CC3)cc2)n1,-13,-29,1,6,nt,nt
O=C(O)c1cc2c(N3CCC(Cc4ccccc4)CC3)ncnc2s1,-7,-11,0,0,-3,nt
Cc1cccc(-n2ncc3c(NCc4cccnc4)ncnc32)c1,-111,-52,5,11,-20,nt
CC1Cc2ccccc2N1S(=O)(=O)c1cnc(Cl)c(Cl)c1 (centres undefined),45*,-1,-5,0,-35,33*
NS(=O)(=O)c1ccc(N2CCN(CCOc3ccc(Cl)cc3)CC2)nc1,-28,22,-5,1,nt,nt
CCN(CC(=O)NCc1cccs1)C(=O)c1cccc(S(=O)(=O)Nc2ccc(OC)cc2)c1,3,-3,-2,2,nt,nt
COc1ccccc1NC(=O)N1CCN(c2ccc3nnc(-c4ccc(F)cc4)n3n2)CC1,35*,7,6,-2,44,9
Cc1cc(NC(=O)CSc2nc3sc4c(c3c(=O)n2C)CCCC4)no1,0,10,-1,0,30,nt
COc1ccc(NC(=O)C2CCN(c3cc(-c4ccccc4)nc4ncnn34)CC2)cc1OC,40*,24,-1,-1,17,8
COc1ccc(N2CC(C(=O)N/N=C/c3ccc([N+](=O)[O-])cc3)CC2=O)cc1 (centres undefined),7,-9,1,0,14,nt
